Screening data from PubChem BioAssay.
Apaf-1 inh: human Apaf-1 inhibition; O14727; reconstituted apoptosome caspase-3 activity, DEVD-Rh110 fluorescence; inhibition, % at 20 µM; 0.71% of 330,000 active; active = inhibition of at least 40% at 20 µM;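 also: plate controls were DMSO wells for no effect and DEVD-CHO caspase inhibitor wells for full effect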
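Material: reconstituted apoptosome with Apaf-1, cytochrome c, caspase-9, procaspase-3, dATP. Technique: Rh110 fluorescence intensity. Buffer or medium: pH 7.5 Hepes buffer with CHAPS, BSA, DTT. Times: 30 min plus 50 min, RT.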
MEKK2 mut-MEK5: signal of MEK5 binding to mutant human MEKK2 PB1 domain; AID 1530; percent response, % at 10 µM; bead flow cytometry, Alexa488-MEK5 binding to MEKK2 mutant; 0.35% of 290,000 active; in the data active = percent response above about 24%, passing the limit was not always enough
MEKK2wt PB1 HTS: raises or lowers MEK5 binding to wildtype human MEKK2 PB1 domain; Q9Y2U5; bead flow cytometry, Alexa488-MEK5 binding to MEKK2 WT; actives lie on both sides; binding response (% of control), % at 10 µM; 1.1% of 290,000 active; AID 1531; in the data active = binding response below about 67% or above about 130%
MEKK3 PB1 HTS: raises or lowers MEK5 binding to the human MEKK3 PB1 domain; Q99759; bead-based flow cytometry, Alexa488-MEK5 binding to MEKK3; actives lie on both sides; 0 = blocked by unlabeled MEK5, 100 = vehicle; binding response (% of control), % at 10 µM; 1.4% of 290,000 active;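 active = binding response more than 3 SD above or below the average of its plate-row segment, actives on both sides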;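 also: Alexa488 bead fluorescence after subtracting the streptavidin-only scavenger bead signal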
UBC13 polyUb: human UBC13 polyubiquitination inhibition. P61088. UBC13 polyubiquitin chain formation, TR-FRET. inhibition, % at 20 µM. 0.47% of 330,000 active; in the data active = inhibition above about 45%, passing the limit was not always enough
MEKK2wt confirm: raises or lowers MEK5 binding to wildtype human MEKK2, retest; 2.4% of 5,900 active; AID 1892; bead flow cytometry, Alexa488-MEK5 binding to MEKK2 WT; actives lie on both sides; shares compounds with MEKK3 PB1 HTS; binding response (% of control), % at 10 µM; in the data active = binding response below about 16% or above about 210%; inactive = in between
MEKK2mut confirm: signal of MEK5 binding to mutant human MEKK2, retest | 2% of 5,900 active | percent response, % at 10 µM | bead flow cytometry, Alexa488-MEK5 binding to MEKK2 mutant | AID 1893 | shares compounds with MEKK3 PB1 HTS; in the data active = percent response mostly above about 71%, no sharp cut-off; inactive = mostly below about 38%;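 also: higher means compound restores mutant binding toward wildtype level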
MEKK3 confirm: confirmation of inhibitors of MEK5 binding to human MEKK3 | bead flow cytometry, Alexa488-MEK5 binding to MEKK3; active compounds read low | binding response (% of control), % at 10 µM | 1.8% of 5,900 active | shares compounds with MEKK3 PB1 HTS | AID 1894;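 active = binding response below 72% of control, or above a set upper limit, though filed actives all read lower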;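 also: 100% = DMSO only wells and 0% = binding blocked by excess unlabeled MEK5; lower values mean stronger disruption of MEK5 binding to MEKK3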
Active calls of the source: *; x = no result shown; ! = not active in a repeat; [ ] = dose if it differs, or a comment. Most compounds without a hit are left out; they make up all but 2.9% or so of the library.

SMILES | Apaf-1 inh | MEKK2 mut-MEK5 | MEKK2wt PB1 HTS | MEKK3 PB1 HTS | UBC13 polyUb | MEKK2wt confirm | MEKK2mut confirm | MEKK3 confirm
O=C(c1ccc2c(c1)OCO2)[C@@H]1[C@@H]2C(=O)N(C3CCCCC3)C(=O)[C@@H]2C2c3ccccc3C=CN21 (stereo not given in full) | x | 6.0 | 100.0 | 104.0 | x | x | x | x
Cc1nc2sccn2c(=O)c1CCN1CCC(=C(c2ccccc2)c2ccc(F)cc2)CC1 | 41.8* | 13.0 | 157.0* | 120.0 | 29.0 | 123.0 | 4.0 | 101.0
COC(=O)CCCC1=CC2=C(c3ccccc3)C(=O)C(C)(OC(=O)C3CCCC3)C(=O)C2=CN1C(CO)CO (stereo not given) | 19.4 | 5.0 | 93.0 | 95.0 | -19.9 | x | x | x
O=C(Nc1cccc(Cl)c1)Nc1cccc(Cl)c1 | 10.8 | 16.0 | 161.0* | 112.0 | -3.5 | 150.0 | 32.0 | 105.0
COc1ccc(C(O)(C(=O)NNc2ccc(C)cc2)c2cccs2)cc1 (stereo not given) | 12.7 | 5.0 | 115.0 | 122.0* | -8.1 | 101.0 | -1.0 | 106.0
NC(N)=Nc1nc2ccc(Cl)cc2c(=O)[nH]1 | x | -3.0 | 100.0 | 105.0 | x | x | x | x
O=C1[C@@H](Oc2ccccc2)[C@@H](c2cccnc2)N1c1ccccc1 | 11.4 | x | x | x | x | x | x | x
COc1ccc(-c2nsc(SCC(=O)NCC3CCCO3)n2)cc1 (stereo not given) | -10.9 | -3.0 | 81.0 | 73.0*[inhibitor] | 9.7 | 100.0 | 1.0 | 101.0
CC(=O)c1ccc(NS(=O)(=O)c2ccc(N)cc2)cc1 | -12.3 | 1.0 | 118.0 | 135.0* | 0.6 | 101.0 | 12.0 | 104.0
Cc1ccc(N=Cc2sc(O)c3ccccc23)c(C)c1 | 10.7 | 7.0 | 135.0* | 119.0 | -33.6 | 113.0 | 7.0 | 109.0
CC(C)C(NC(=O)c1ccccc1)C(=O)N1CCN(C/C=C/c2ccccc2)CC1 (stereo not given) | 3.9 | x | x | x | 4.3 | x | x | x
C/C(CC(=O)Nc1ccc(F)cc1F)=N\NC(=O)C(=O)N1CCCCC1 | 7.6 | 2.0 | 100.0 | 101.0 | 0.8 | x | x | x
CCNc1nc(Oc2ccc(C(=O)OCC)cc2)nc(N2CCOCC2)n1 | 5.3 | 1.0 | 117.0 | 135.0* | 20.3 | 98.0 | -1.0 | 101.0
O=C(CCCCCN1C(=O)c2ccccc2C1=O)Nc1ccccc1F | -1.2 | 2.0 | 101.0 | 100.0 | 18.9 | x | x | x
Cn1ncc(N=Cc2c(O)ccc3ccccc23)c1C(=O)N1CCOCC1 | 7.0 | 4.0 | 109.0 | 108.0 | 3.2 | x | x | x
CCc1ccc(NC(=O)CSc2nnc(CNC(=O)c3c(F)cccc3Cl)o2)cc1 | 1.5 | -24.0 | 3.0*[inhibitor] | 3.0*[inhibitor] | 0.9 | 104.0 | 3.0 | 101.0
O=C(CNc1ccccc1)N/N=C/c1ccc([N+](=O)[O-])cc1 | -2.2 | 0.0 | 106.0 | 134.0* | -33.9 | 100.0 | 3.0 | 102.0
CCOc1ccc(OCc2ccc(C(=O)Nc3ccc(Cl)cn3)o2)cc1 | 5.2 | 0.0 | 101.0 | 101.0 | 5.0 | x | x | x
CCN(CC)C(=S)Nc1ccc(OC)cc1 | 6.0 | 1.0 | 113.0 | 155.0* | -9.2 | 103.0 | 2.0 | 104.0
COc1ccccc1NC(=O)CSc1nc2n[nH]c(C)c2c(=N)n1-c1ccccc1Cl | -3.0 | 18.0 | 140.0* | 95.0 | 34.2 | 139.0 | 21.0 | 105.0
O=C(Nc1ccc(Cl)cn1)c1ccc(COc2ccccc2Br)o1 | 13.5 | -18.0 | 50.0 | 49.0*[inhibitor] | 7.5 | 107.0 | 14.0 | 110.0
O=C(Nc1cc(S(=O)(=O)N2CCOCC2)ccc1N1CCCC1)c1ccc2c(c1)S(=O)(=O)c1ccccc1C2=O | -4.7 | -2.0 | 95.0 | 100.0 | 1.3 | x | x | x
O=C(/C=C/c1ccco1)Nc1ccc(-c2nc3ccccc3[nH]2)cc1 | x | -5.0 | 47.0*[inhibitor] | 35.0*[inhibitor] | x | 76.0 | -18.0 | 79.0
Fc1ccccc1CNC(=S)Nc1cccc(C(F)(F)F)c1 | 13.4 | -1.0 | 99.0 | 134.0* | 15.3 | 110.0 | 8.0 | 111.0
COc1ccc2[nH]c3c(=O)n(N)c(C)nc3c2c1 | -3.1 | 1.0 | 107.0 | 136.0* | 5.9 | 104.0 | 2.0 | 105.0
SMILES | Apaf-1 inh | MEKK2 mut-MEK5 | MEKK2wt PB1 HTS | MEKK3 PB1 HTS | UBC13 polyUb | MEKK2wt confirm | MEKK2mut confirm | MEKK3 confirm
COc1ccc(OCC(=O)Nc2ccc3c(c2)nc(CCN2CCCCC2)n3C)cc1 | 14.7 | 3.0 | 105.0 | 103.0 | 9.9 | x | x | x
NNC(=O)c1ccc(COCC(F)(F)F)cc1 | -25.9 | -1.0 | 99.0 | 101.0 | -2.2 | x | x | x
CCOc1cccc(C(=O)Nc2ccc3c(c2)OCCO3)c1 | 8.3 | -21.0 | 38.0*[inhibitor] | 26.0*[inhibitor] | -6.4 | 102.0 | 2.0 | 104.0
CCC[C@H](CN[C@@H](CNC)[C@H](C)O)NCCc1ccc(OC)cc1 | -5.2 | -4.0 | 107.0 | 101.0 | 11.1 | x | x | x
CN1CCN(c2ccc(-c3cccc(NC(=O)COc4ccc(Cl)cc4)c3)nn2)CC1 | 36.5 | x | x | x | 9.5 | x | x | x
CCOC(=O)c1sc2ccccc2c1NC(=O)c1coc2ccccc2c1=O | 21.2 | -1.0 | 96.0 | 139.0* | -8.5 | 101.0 | -1.0 | 102.0
CCOC(=O)c1c(NC(=S)NCc2ccccc2)sc2c1CCN(C(=O)OCC)C2 | 9.1 | 0.0 | 98.0 | 102.0 | 8.7 | x | x | x
C/C=C(/C)C(=O)O[C@H]1[C@@H](O)c2c(ccc3ccc(=O)oc23)OC1(C)C | -5.8 | 11.0 | 101.0 | 123.0* | 6.7 | 103.0 | 8.0 | 100.0
Cc1nn(C)c(C(=O)Sc2cccc(Cl)c2)c1[N+](=O)[O-] | -15.8 | 28.0 | 115.0 | 133.0* | -3.4 | 97.0 | -6.0 | 97.0
O=C(c1ccoc1)N1CCC2(CC1)Oc1ccc(Cl)cc1C(=O)C21CC(c2ccccc2)=NO1 (stereo not given) | 17.0 | 2.0 | 53.0 | 45.0*[inhibitor] | 2.2 | 99.0 | -3.0 | 103.0
Cc1cc(C(=O)CCC(=O)NCc2ccccc2F)c(C)s1 | 10.3 | x | x | x | -8.4 | x | x | x
Cc1ccc(C)c(S(=O)(=O)N2CCNCC2)c1 | -13.1 | 2.0 | 105.0 | 103.0 | -2.2 | x | x | x
Cc1[nH]c(=O)c(C(=O)/C=C/c2ccccc2F)c2c1CCCC2 | 11.3 | 4.0 | 101.0 | 104.0 | -5.3 | x | x | x
O=C(Nc1ccc([N+](=O)[O-])cc1)/C(=C/c1cccc([N+](=O)[O-])c1)NC(=O)C1CCCCC1 | 4.8 | 0.0 | 99.0 | 101.0 | -13.6 | x | x | x
COc1ccc(-c2nc(/C=C3\C(C)=Nc4ccccc43)c(O)o2)cc1 | -1.7 | -3.0 | 99.0 | 101.0 | -64.5 | x | x | x
COc1ccc([N+](=O)[O-])cc1NC(=O)C(C)OC(=O)CSC(C)C(=O)Nc1cc(C)on1 (stereo not given) | 0.9 | x | x | x | -4.6 | x | x | x
